Test results taken from ChEMBL document CHEMBL1127325, “Potent gastrin-releasing peptide (GRP) antagonists derived from GRP (19-27) with a C-terminal DPro psi [CH2NH]Phe-NH2 and N-terminal aromatic residues” (J Med Chem, 1994).
Calls of active or inactive are those of the source. No cut-off for these calls is given here. Where a SMILES comes first, the peptide text is derived from it. [ ]: non-standard residue; d: D form. The star is where a group is joined. ProΨ(CH2NH)PheNH2 = NC(=O)[C@H](Cc1ccccc1)NC[C@@H]1CCCN1*; dProψ(CH2NH)PheNH2 = NC(=O)[C@H](Cc1ccccc1)NC[C@H]1CCCN1*; Propanoyl(3-(4-MeO-Ph)) = COc1ccc(CCC(=O)*)cc1; Desaminotyrosyl = O=C(CCc1ccc(O)cc1)*; Hydrocinnamoyl = O=C(CCc1ccccc1)*; X8 = COc1cc(CCC(=O)*)cc(OC)c1OC; X5 = C[C@@H](C(=O)*)c1ccccc1; X6 = C[C@H](C(=O)*)c1ccccc1; X7 = CC(C)(CC(=O)*)c1ccccc1; X1 = CC(C)(C(=O)*)c1ccccc1; Sar = CNCC(=O)O

Experiments:
[1] = target: Gastrin-releasing peptide receptor (Mus musculus) (UniProt P21729); assay: Inhibition of 6 nM bombesin induced [3H]thymidine incorporation measured in swiss 3T3 cells using a mitogenicity assay; type: functional, cell-based
Procedure, shortened: (§1)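 Density-arrested quiescent Swiss 3T3 monolayers treated in triplicate with test peptide (generally log dilutions) plus 6 nM bombesin for 18 h, then pulsed 2 h with 0.5 µCi [3H]thymidine per well. Cells washed with cold PBS, fixed in methanol/acetic acid, solubilized, scintillation counted. IC50 ± SEM over replicate trials; na means no activity at 10^-4 M.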

[2] = target: T1, Gastrin-releasing peptide receptor (Mus musculus, UniProt P21729); assay: The ability of the peptide to inhibit the binding of 50 pM [125I]gastrin releasing peptide to intact S-3T3 cells; type: cell-based
Procedure, shortened: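 Serially diluted peptides overlaid in triplicate on quiescent Swiss 3T3 monolayers (about 10^5 cells) with 50 pM [125I]GRP in maintenance medium, 30 min at 37 °C. Monolayers washed three times with chilled medium, solubilized, radioactivity counted. IC50 values reported.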

[3] = target: T1, Gastrin-releasing peptide receptor; assay: Ability of peptide to inhibit binding of 10 pM [125I]gastrin releasing peptide to S-3T3 cell membrane.; type: cell-based
Procedure, shortened: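 Swiss 3T3 membranes (10 µg protein) incubated in triplicate with 10 pM [125I]GRP(1-27) in HEPES-KOH pH 6.8 (20 mM) with EGTA, MgCl2, BSA and protease inhibitors, 60 min at 37 °C with shaking. Terminated by filtration through PEI-pretreated GF/B filters, gamma counted. Nonspecific binding taken with 10 nM unlabeled GRP(1-27). IC50 for half-maximal inhibition of specific binding by Hill plot analysis.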

NIH3T3 [4] = assay: The ability of the peptide to inhibit the binding of 50 pM [125I]gastrin releasing peptide to intact S-3T3 cells was measured; type: cell-based; details: Mus musculus
Procedure, shortened: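 Quiescent, density-arrested Swiss 3T3 monolayers (about 10^5 cells) in maintenance medium. Serially diluted peptides were added in triplicate with [125I]GRP and incubated 37 °C, 30 min. Monolayers were washed three times with chilled medium, solubilized with detergent and counted. IC50 reported ± SEM.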

[5] = The ability of the peptide to inhibit the binding of 10 pM [125I]gastrin releasing peptide to S-3T3 cell membrane was measured; details: Mus musculus
NIH3T3 [6] = assay: Ability of the peptide to inhibit 6 nM bombesin induced [3H]thymidine incorporation was measured in swiss 3T3 cells using mitogenicity assay; na=Not active; type: functional, cell-based; details: Mus musculus; procedure, shortened: as §1

T1 sequence (P21729 whole entry): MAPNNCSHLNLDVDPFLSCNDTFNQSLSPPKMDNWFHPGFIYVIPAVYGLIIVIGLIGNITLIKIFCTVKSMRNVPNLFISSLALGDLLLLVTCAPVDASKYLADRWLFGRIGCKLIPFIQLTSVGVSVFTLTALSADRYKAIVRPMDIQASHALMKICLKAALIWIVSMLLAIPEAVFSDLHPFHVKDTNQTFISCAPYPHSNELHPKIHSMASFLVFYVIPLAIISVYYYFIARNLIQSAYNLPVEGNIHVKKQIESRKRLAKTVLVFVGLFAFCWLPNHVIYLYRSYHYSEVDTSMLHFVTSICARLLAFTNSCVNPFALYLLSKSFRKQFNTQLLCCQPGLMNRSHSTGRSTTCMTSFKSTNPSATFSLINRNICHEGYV
Sequence of Gastrin-releasing peptide receptor (Mus musculus) (P21729 whole entry): as above

SMILES	Activity [1]	IC50 [2] [nM]	IC50 [3] [nM]	IC50 (NIH3T3 [4]) [nM]	IC50 [5] [nM]	Activity (NIH3T3 [6])
CC(C)[C@H](NC(=O)[C@H](C)NC(=O)[C@H](Cc1c[nH]c2ccccc12)NC(=O)[C@H](Cc1c[nH]cn1)NC(=O)C1C[C@@H]1c1ccccc1)C(=O)N[C@H](C)C(=O)N[C@@H](Cc1c[nH]cn1)C(=O)N1CCC[C@@H]1CN[C@@H](Cc1ccccc1)C(N)=O (stereo partly drawn)	0.2 nM	0.03	0.049			
CC(C)[C@H](NC(=O)[C@H](C)NC(=O)[C@H](Cc1c[nH]c2ccccc12)NC(=O)[C@H](Cc1c[nH]cn1)NC(=O)Cc1ccccc1N)C(=O)N[C@H](C)C(=O)N[C@@H](Cc1c[nH]cn1)C(=O)N1CCC[C@@H]1CN[C@@H](Cc1ccccc1)C(N)=O	13 nM	0.1	2			
CC(C)[C@H](NC(=O)[C@H](C)NC(=O)[C@H](Cc1c[nH]c2ccccc12)NC(=O)[C@H](Cc1cnc[nH]1)NC(=O)CCc1ccc(O)cc1)C(=O)N[C@H](C)C(=O)N[C@@H](Cc1cnc[nH]1)C(=O)N1CCC[C@@H]1CN[C@@H](Cc1ccccc1)C(N)=O (Desaminotyrosyl-HWAV[dA]H-{dProψ(CH2NH)PheNH2})		0.05	0.23			
CC(C)[C@H](NC(=O)[C@H](C)NC(=O)[C@H](Cc1c[nH]c2ccccc12)NC(=O)[C@H](Cc1cnc[nH]1)NC(=O)CCc1ccccc1)C(=O)N(C)CC(=O)N[C@@H](Cc1cnc[nH]1)C(=O)N1CCC[C@H]1CN[C@@H](Cc1ccccc1)C(N)=O (Hydrocinnamoyl-HWAV[Sar]H-{ProΨ(CH2NH)PheNH2})		0.1	21			
CC(C)[C@H](NC(=O)[C@H](C)NC(=O)[C@H](Cc1c[nH]c2ccccc12)NC(=O)[C@H](Cc1c[nH]cn1)NC(=O)C(C)(C)c1ccccc1)C(=O)N[C@H](C)C(=O)N[C@@H](Cc1c[nH]cn1)C(=O)N1CCC[C@@H]1CN[C@@H](Cc1ccccc1)C(N)=O (X1-HWAV[dA]H-{dProψ(CH2NH)PheNH2})	0.34 nM	0.003	0.18			
CC(C)[C@H](NC(=O)[C@H](C)NC(=O)[C@H](Cc1c[nH]c2ccccc12)NC(=O)[C@H](Cc1c[nH]cn1)NC(=O)[C@H](C)c1ccccc1)C(=O)N[C@H](C)C(=O)N[C@@H](Cc1c[nH]cn1)C(=O)N1CCC[C@@H]1CN[C@@H](Cc1ccccc1)C(N)=O (X5-HWAV[dA]H-{dProψ(CH2NH)PheNH2})	0.9 nM	30	0.95			
CC(C)[C@H](NC(=O)[C@H](C)NC(=O)[C@H](Cc1c[nH]c2ccccc12)NC(=O)[C@H](Cc1c[nH]cn1)NC(=O)[C@@H](C)c1ccccc1)C(=O)N[C@H](C)C(=O)N[C@@H](Cc1c[nH]cn1)C(=O)N1CCC[C@@H]1CN[C@@H](Cc1ccccc1)C(N)=O (X6-HWAV[dA]H-{dProψ(CH2NH)PheNH2})	7e-08	1	1.3			
CC(C)[C@H](NC(=O)[C@H](C)NC(=O)[C@H](Cc1c[nH]c2ccccc12)NC(=O)[C@H](Cc1c[nH]cn1)NC(=O)CC(C)(C)c1ccccc1)C(=O)N[C@H](C)C(=O)N[C@@H](Cc1c[nH]cn1)C(=O)N1CCC[C@@H]1CN[C@@H](Cc1ccccc1)C(N)=O (X7-HWAV[dA]H-{dProψ(CH2NH)PheNH2})	18 nM	10	1.2			
COc1cc(CCC(=O)N[C@@H](Cc2c[nH]cn2)C(=O)N[C@@H](Cc2c[nH]c3ccccc23)C(=O)N[C@@H](C)C(=O)N[C@H](C(=O)N[C@H](C)C(=O)N[C@@H](Cc2c[nH]cn2)C(=O)N2CCC[C@@H]2CN[C@@H](Cc2ccccc2)C(N)=O)C(C)C)cc(OC)c1OC (X8-HWAV[dA]H-{dProψ(CH2NH)PheNH2})	0.3 nM			0.001	0.46	
CC(NC(=O)[C@H](Cc1c[nH]c2ccccc12)NC(=O)[C@H](Cc1c[nH]cn1)NC(=O)CCc1ccccc1)C(=O)N[C@H](C(=O)NC(C)C(=O)N[C@@H](Cc1c[nH]cn1)C(=O)N1CCC[C@H]1C(O)CC(=O)N[C@@H](Cc1ccccc1)C(N)=O)C(C)C (stereo in doubt)	26 nM	50	31			
CC(NC(=O)[C@H](Cc1c[nH]c2ccccc12)NC(=O)[C@H](Cc1c[nH]cn1)NC(=O)CCc1ccccc1)C(=O)N[C@H](C(=O)NC(C)C(=O)N[C@@H](Cc1c[nH]cn1)C(=O)N1CCC[C@H]1CN[C@@H](Cc1ccccc1)C(N)=O)C(C)C (stereo in doubt)	1 nM	0.001	0.22			
CC(NC(=O)[C@H](Cc1c[nH]c2ccccc12)NC(=O)[C@H](Cc1cccs1)NC(=O)CCc1ccccc1)C(=O)N[C@H](C(=O)NC(C)C(=O)N[C@@H](Cc1c[nH]cn1)C(=O)N1CCC[C@H]1CN[C@@H](Cc1ccccc1)C(N)=O)C(C)C (stereo in doubt)	50 nM	10	56			
CC(NC(=O)[C@H](Cc1c[nH]c2ccccc12)NC(=O)[C@H](Cc1c[nH]cn1)NC(=O)CCc1ccccc1)C(=O)N[C@H](C(=O)NC(C)C(=O)N[C@@H](Cc1c[nH]cn1)C(=O)N1CCC[C@@H]1C(O)CC(=O)N[C@@H](Cc1ccccc1)C(N)=O)C(C)C (stereo in doubt)		60	140			inactive
CC(C)CC(NC(=O)[C@H](Cc1c[nH]cn1)NC(=O)C(C)NC(=O)[C@@H](NC(=O)C(C)NC(=O)[C@H](Cc1c[nH]c2ccccc12)NC(=O)[C@H](Cc1c[nH]cn1)NC(=O)CCc1ccccc1)C(C)C)C(O)CC(=O)N[C@@H](Cc1ccccc1)C(N)=O (stereo in doubt)	6 nM	0.1	73			
COc1ccc(CCC(=O)N[C@@H](Cc2c[nH]cn2)C(=O)N[C@@H](Cc2c[nH]c3ccccc23)C(=O)N[C@@H](C)C(=O)N[C@H](C(=O)N[C@H](C)C(=O)N[C@@H](Cc2c[nH]cn2)C(=O)N2CCC[C@@H]2CN[C@@H](Cc2ccccc2)C(N)=O)C(C)C)cc1 ({Propanoyl(3-(4-MeO-Ph))}-HWAV[dA]H-{dProψ(CH2NH)PheNH2})	0.3 nM			10	0.47	
